Source: PubChem (several laboratories)
NTR1 agonist: agonists of human neurotensin receptor NTR1. P30989. NTR1-U2OS beta-arrestin-GFP spot imaging, agonist mode. activation, % at 20 µM. 0.17% of 330,000 active. AID 493036;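 active = activation at or above 40% of the spot to cytoplasm intensity ratio, with at least 20 cells analyzed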
Target sequence (P30989 whole entry, looked up): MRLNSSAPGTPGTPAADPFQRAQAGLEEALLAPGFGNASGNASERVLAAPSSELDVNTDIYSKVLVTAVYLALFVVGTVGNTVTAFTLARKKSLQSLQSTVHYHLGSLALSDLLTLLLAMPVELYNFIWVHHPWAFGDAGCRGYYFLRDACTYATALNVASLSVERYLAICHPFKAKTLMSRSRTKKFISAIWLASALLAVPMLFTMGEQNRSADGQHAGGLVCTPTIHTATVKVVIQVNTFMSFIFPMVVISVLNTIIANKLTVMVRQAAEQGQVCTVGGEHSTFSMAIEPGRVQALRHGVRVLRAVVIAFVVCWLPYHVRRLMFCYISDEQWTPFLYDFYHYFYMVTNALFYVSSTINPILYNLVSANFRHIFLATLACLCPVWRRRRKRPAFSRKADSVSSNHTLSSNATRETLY
PG9 binder: small molecules binding HIV-1 gp120 antibody PG9. TR-FRET gp120-PG9 antibody binding. inhibition, % at 6.7 µM. 0.43% of 360,000 active; in the data active = inhibition above about 8.5%
MC4R antag cAMP: human MC4R antagonism in cAMP assay; MC4R-expressing cells, MTII-stimulated cAMP, LANCE TR-FRET; 0.48% of 360,000 active; P32245; inhibition, % at 6.5 µM;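 active = inhibition above its plate's cutoff, the mean of tested wells on that plate plus 3 SD, cut at about 29% in these data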
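Material – human MC4R-expressing U2OS cells · Repeats – no replicates · Detection – TR-FRET with Eu-cAMP and labeled anti-cAMP, 671 nm · Times – compound 30 min, challenge 1 h, detection 1 h · Compound – single nominal compound dose of 6.5 µM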
MC4R ag barr: human MC4R agonism via beta-arrestin; P32245; U2OS MC4R beta-arrestin complementation, luminescence; percent of melanotan II response, DMSO zero; activation, % at 8.9 µM; 0.98% of 360,000 active; AID 540308;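 active = activation above a per-plate cutoff, the mean activation of sample wells on that plate plus 3 SD, cut at about 8% in these data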
NR1D1 modulator: modulators of human Rev-erb alpha DNA binding; Rev-erbα–FITC-DNA binding, fluorescence polarization, 90 min; activity, % at 10 µM; 0.79% of 370,000 active;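 active = activity above about 14%, limit read from the data; passing the limit was not always enough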
NR1D1 mod conf: confirmation of modulators of human Rev-erb alpha DNA binding. activation, % at 25 µM. Rev-erb alpha FITC-DNA binding, fluorescence polarization, 90 min. shares compounds with NR1D1 modulator. 61% of 3,000 active;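 active = activation at or above a set limit, or at least 3 SD above the negative control mean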
RORg counter: counter-screen for Rev-erb alpha modulators: RORgamma DNA binding; IC50, µM; 8% of 910 active; purified RORgamma protein-FITC-DNA binding, fluorescence polarization; shares compounds with NR1D1 modulator;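 active = Compounds whose fitted half-maximal concentration for disrupting protein-DNA binding is below 10 micromolar; the record names Rev-erb in its text, so the target is in doubt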
A number is an active result; . = inactive; / = no result shown. Compounds with a hit are over-represented: about 2.5% of the library has one in this group of screens.

SMILES	NTR1 agonist	PG9 binder	MC4R antag cAMP	MC4R ag barr	NR1D1 modulator	NR1D1 mod conf	others
O=C(Cn1nnc(N2CCCCC2)n1)NN=Cc1ccccc1O	/	.	/	/	.	/
NC(=O)c1c(N)[nH]c(C(=O)c2ccccc2)c1-c1ccccc1C(F)(F)F	/	/	/	/	.	/
COc1ccc(NC(=O)c2cc3c(=O)n4ccccc4nc3n2C)c(OC)c1	.	.	.	.	.	/
COC(=O)[C@]12C[C@H](CC(=O)NCc3ccccc3)C(=O)N(Cc3cccc4ccccc34)C1=C[C@H](COCc1ccccc1)O[C@@H]2C	/	/	/	/	.	/
CCc1ccccc1NC(=O)CN1C(=O)C2CCCN2c2ncc(Cl)cc21 (stereo not drawn)	.	.	.	.	.	/
Cc1ccc(-c2csc(NC(=O)c3cc([N+](=O)[O-])ccc3N3CCOCC3)n2)cc1	.	.	.	.	.	/
COC[C@H]1CCCN1c1ccc2c(c1)O[C@@H]1CCN(C1)S2(=O)=O	/	/	/	/	.	/
O=C(O)c1cc(-c2ccc(/C=C3/SC(=S)N(Cc4ccccc4)C3=O)o2)ccc1Cl	/	.	.	.	21	.
Cc1ccc(Oc2nccc(-c3ccc(Cl)cc3)n2)cc1	.	.	.	.	47	46	RORg counter=.
CC(C)CN1C(=O)[C@@]2(CC(=O)N(C)C2c2ccccc2)c2cc(-n3cc(CCCC#N)nn3)ccc21 (stereo partly drawn)	/	/	/	/	.	/
Cc1cccc2c(C(=O)n3cccn3)cc(-c3ccccc3Cl)nc12	.	.	.	.	31	.
CC(C)OC(=O)CC(=O)CSc1nc(-c2ccc(F)cc2)cc(-c2ccccc2)c1C#N	.	.	.	.	36	26
Cc1cc2c(cc(C(=O)O)n2C)s1	.	.	.	.	.	/
CC(=O)Nc1ccc(NC(=O)c2ccc(CN3CCc4ccccc4C3)cc2)cc1	.	.	.	.	.	/
O=[N+]([O-])c1ccc(N=Nc2ccc(O)cc2O)cc1	.	.	.	.	37	23
COC(=O)C1CN(CCc2ccccc2)CCS(=O)(=O)N1Cc1ccc(C(F)(F)F)cc1 (stereo not drawn)	/	/	/	/	.	/
COCCn1c(-c2ccc(Cl)cc2Cl)nc2c(c(=O)c3ccccc3n2C)c1=O	.	.	.	.	65	23
COc1ccc(CNS(=O)(=O)/C=C/c2ccccc2CNC(=O)OC(C)(C)C)cc1	/	/	/	/	.	/
COC(=O)C1CCC(CNC(=O)C(Cc2ccc3c(c2)OCO3)NC(C)=O)CC1 (stereo not drawn)	/	/	/	/	.	/
Cc1ccc(-c2nn(C)c(=O)c3ccccc23)cc1S(=O)(=O)N1CCCC1	.	.	.	.	26	36	RORg counter=.
O=C(CN1C(=O)C2CCCN2c2ncc(Cl)cc21)NCc1ccc2c(c1)OCO2 (stereo not drawn)	/	.	.	.	46	36
O=C(/C=C(\Nc1cc(Cl)c(Cl)c(Cl)c1)c1ccccc1)c1ccccc1	/	.	/	/	.	/
O=S1(=O)c2ccc(N3CCSCC3)cc2Oc2ccccc2CN1Cc1cn(Cc2cccc(C(F)(F)F)c2)nn1	/	/	/	/	18	.
COc1cccc(NC(=O)Nc2nc3ncccn3c2-c2ccc(C)cc2)c1	/	/	/	/	.	/
CCC(=O)O[C@H]1CCC2C3CCc4cc(O)ccc4C3CC[C@@]21C (stereo partly drawn)	/	/	/	/	.	/
SMILES	NTR1 agonist	PG9 binder	MC4R antag cAMP	MC4R ag barr	NR1D1 modulator	NR1D1 mod conf	others
CC(C)Nc1nc(Cl)nc(N(C#N)CN2C(=O)c3ccccc3C2=O)n1	.	.	.	.	.	/
O=S1(=O)c2ccc(Br)cc2OC[C@@H](Cc2ccccc2)N1Cc1cn(CCC2OCCCO2)nn1	/	/	/	/	.	/
CN(C(=O)COC(=O)c1cc(-c2ccc(Cl)s2)nc2ccccc12)C1CCS(=O)(=O)C1 (stereo not drawn)	.	.	.	.	51	.
O=C(COC(=O)c1cccc(S(=O)(=O)N2CCCCC2)c1)NCc1ccccc1	.	.	.	.	.	/
Cn1nc(C(=O)OCC(=O)NCc2ccc(Cl)cc2Cl)c2ccccc2c1=O	/	.	.	.	18	20
CS(=O)(=O)c1ccc(Cl)c(NC(=O)CSc2nnc(C3CC3)n2C2CC2)c1	.	.	.	.	17	.
CN(/N=C/c1cccnc1)c1cnn(-c2ccc(F)c(Cl)c2)c(=O)c1Cl	.	.	.	.	26	.
